From ChEMBL document CHEMBL1138813, “Synthesis and antiviral activity of 3-formyl- and 3-cyano-2,5,6-trichloroindole nucleoside derivatives” (J Med Chem, 2004)

Legend:
[1] = Inhibitory concentration required against herpes simplex virus type-1 (HSV-1) expressed in BSC-1 cells was determined by ELISA assay; type: functional, cell-based, Cercopithecidae
Summary of the method: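 BSC-1 cells, 10 000 per well in MEM(E) plus 10% calf serum, incubated overnight at 37 °C. Drug added in quadruplicate with HSV-1 KOS strain at 100 pfu/well, then 3 days at 37 °C. […] Acyclovir as positive control.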

[2] = Cytotoxicity against KB cells was determined by crystal violet staining and spectrophotometric quantitation of dye eluted from stained cells; type: functional, cell-based; settings: Homo sapiens
Summary of the method: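 KB cells seeded at 3000–5000 per well, incubated overnight at 37 °C, then compound added in quadruplicate at six to eight concentrations. After 48 h at 37 °C in CO₂ (two population doublings), cells were fixed in 95% ethanol and stained with 0.1% crystal violet. Dye eluted with acidified ethanol, read at 570 nm. IC50 from linear regression of % inhibition vs log10 concentration.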

HFF [3] = assay: Inhibitory concentration required against human cytomegalovirus (HCMV) expressed in HFF cells was determined by plaque reduction assay; type: functional, cell-based
Summary of the method: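 HFF cells in 24-well dishes infected with about 100 pfu/cm² of HCMV Towne strain. After adsorption, compound (10 mg/mL DMSO stock diluted in medium) added to duplicate wells at four to eight concentrations. Incubated 7–10 days at 37 °C, then fixed and crystal violet stained; plaques counted microscopically. % plaque reduction vs drug-free wells; IC50 by log-linear regression. GCV as positive control.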

HFF [4] = assay: Cytotoxicity produced in stationary HFF cells was determined by microscopic inspection of uninfected cells; type: functional, cell-based; settings: Homo sapiens
Summary of the method: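 Stationary HFF cells in MEM with 10% fetal bovine serum, in plaque-assay plates. Visual cytotoxicity scored microscopically in duplicate wells on cells not affected by virus, at the time of HCMV plaque enumeration (after 7–10 days at 37 °C). IC50 from linear portion of regression of % inhibition against log10 drug concentration.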

IC50 [1] [µM]	SMILES	IC50 [2] [µM]	IC50 (HFF [3]) [nM]	IC50 (HFF [4]) [µM]
40	NC(=O)c1c(Cl)n(C2O[C@H](CO)[C@@H](O)C2O)c2cc(Cl)c(Cl)cc12 (single isomer, unassigned)	45	2000	45
15	N#Cc1c(Cl)n(C2O[C@H](CO)[C@@H](O)C2O)c2cc(Cl)c(Cl)cc12 (single isomer, unassigned)	65	550	
70	N/C(=N\O)c1c(Cl)n(C2O[C@H](CO)[C@@H](O)C2O)c2cc(Cl)c(Cl)cc12 (single isomer, unassigned)	> 100	300	100
70	COC(=N)c1c(Cl)n(C2O[C@H](CO)[C@@H](O)C2O)c2cc(Cl)c(Cl)cc12 (single isomer, unassigned)	50	360	100
> 100	N/C(S)=N/N=C/c1c(Cl)n(C2O[C@H](CO)[C@@H](O)[C@H]2O)c2cc(Cl)c(Cl)cc12 (some centres not stated)	65	2200	100
30	COC(=O)N/N=C/c1c(Cl)n(C2O[C@H](CO)[C@@H](O)[C@H]2O)c2cc(Cl)c(Cl)cc12 (some centres not stated)	20	1700	32
130	OC[C@H]1O[C@@H](n2c(Br)nc3cc(Cl)c(Cl)cc32)C(O)[C@@H]1O (single isomer, unassigned)	> 100		
5	OC[C@H]1OC(n2c(Cl)c(/C=N/O)c3cc(Cl)c(Cl)cc32)C(O)[C@@H]1O (single isomer, unassigned)	25	3900	20
30	CC(=O)N/N=C/c1c(Cl)n(C2O[C@H](CO)[C@@H](O)C2O)c2cc(Cl)c(Cl)cc12 (single isomer, unassigned)	9	1700	32
15	CO/N=C/c1c(Cl)n(C2O[C@H](CO)[C@@H](O)C2O)c2cc(Cl)c(Cl)cc12 (single isomer, unassigned)	70	40000	32
> 100	NC(=O)N/N=C/c1c(Cl)n(C2O[C@H](CO)[C@@H](O)[C@H]2O)c2cc(Cl)c(Cl)cc12 (some centres not stated)	> 100	3000	100
15	CN(C)/N=C/c1c(Cl)n(C2O[C@H](CO)[C@@H](O)C2O)c2cc(Cl)c(Cl)cc12 (single isomer, unassigned)	70	270	32
> 100	N/C(=N\O)c1c(Br)n(C2O[C@H](CO)[C@@H](O)C2O)c2cc(Cl)c(Cl)cc12 (single isomer, unassigned)	35	410	> 100

SMILES	IC50 [1] [µM]	IC50 [2] [µM]	IC50 (HFF [3]) [nM]	IC50 (HFF [4]) [µM]
Nc1nc2c(ncn2COC(CO)CO)c(=O)[nH]1 [GANCICLOVIR]	3.5	> 100		> 100
OC[C@H]1O[C@@H](n2c(Cl)nc3cc(Cl)c(Cl)cc32)C(O)[C@@H]1O (single isomer, unassigned)	102	210		
O=Cc1c(Cl)n(C2O[C@H](CO)[C@@H](O)C2O)c2cc(Cl)c(Cl)cc12 (single isomer, unassigned)	40	45	230	
